Test system: MS2 coat protein
Test: apparent Kd, MS2 coat protein; higher = weaker binding; RNA-MaP array; FMN 200 µM where present
Method in brief: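 The apparent Kd is the median of filtered binding-curve fits, one per cluster, to green signal normalised to red-channel RNA signal and control-cluster median Fmax. The clusters were on Illumina sequencing chips, and stalled E. coli RNA polymerase had transcribed the designs on them. Titration used SNAP-549-labelled MS2 coat protein from 0.7 or 1.5 nM, doubling to 3 µM, without and then with constant ligand, in 100 mM Tris-HCl pH 7.5, 80 mM KCl, 4 mM MgCl2, BSA, DTT, yeast tRNA and Tween-20.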

[1] = designed as: OFF switch for flavin mononucleotide, no ligand
[2] = ligand present: flavin mononucleotide, designed as: OFF switch for flavin mononucleotide
[3] = designed as: ON switch for flavin mononucleotide, no ligand
[4] = ligand present: flavin mononucleotide, designed as: ON switch for flavin mononucleotide

| Sequence | apparent Kd [1] [nM] | apparent Kd [2] [nM] | apparent Kd [3] [nM] | apparent Kd [4] [nM] |
| --- | --- | --- | --- | --- |
| CUGACGUCAGGAUAUCUGAUGUCUAACUUCGGUUAGACAUCAGAGAAGGGACAUGAGGAUCACCCAUGUCAGAA | 25.5 | 20.8 | – | – |
| CUGAGCAAUCAAGGAUAUCACGUCGAUUAGACGUGAGAAGGUGAUCAUCACAUGAGGAUCACCCAUGUGUUACAUGGAGCUCAG | – | – | 1170 | 218 |
| CUGAGGCUAGGAUAUACGUGAGGUUAGUUGCGAAGCGCUUGACAUGAGGAUCACCCAUGUAGAAGGAGCGGCUU | 22.6 | 28.9 | – | – |
| CUGAGUAGUCAGGAUAUGUGGUACAAAAGUACUGCAGAAGGGAUUACAUGAGGAUCACCCAUGUUUACUUCAUG | 47.4 | 242 | – | – |
| CUGAUGUGAGGAUAUCUAAAAGAAACUGGGCAAAAUACCAGAGAGAAGGCACAUGAGGAUCACCCAUGUAACGA | 19.1 | 69.5 | – | – |
| CUGAUGUUAGGAUAUCAGGCGCCCGCCACUGGCAGGGCGCAUGAGAAGGGACAUGAGGAUCACCCAUGUAGUAA | 27.5 | 46.1 | – | – |
| CUGAUUAUACAAGGAUAUCUUUUGUUGUUUCGACUUACAUGAGGAUCACCCAUGUUAAUAUUUUUAGAGAAGGUGUAUUUUCAG | – | – | 16.8 | 20.3 |
| CUGCCUUAUGAGAAGGCGAUCAUGAAACAUGAUCGAGGAUAUCAUGUAAACAUGAGGAUCACCCAUGUAUGGGUAUUAUGGUAG | – | – | 529 | 74.5 |
| CUGCUCCGUGUAGGAUAUCCCGGCAACCAAUCGGGAGAAGGACAUGAGGAUCACCCAUGUAUGUUAUUAUCACGUGAAGCGUCC | 23.1 | 30.1 | – | – |
| CUGCUCCGUGUAGGAUAUGCAUACAACCAAUAUGCAGAAGGACAUGAGGAUCACCCAUGUAUGUUAUUAUCACGUGAAGCGUCC | 22.6 | 42.9 | – | – |
| CUGCUGGAGCUUUGCUUUAGUCGUACAUGAGGAUCACCCAUGUAGGAUAUGGUAGGCUAUGCUUACUAGAAGGAUAGAGUGGUC | 62.3 | 32.2 | – | – |
| CUGCUGGAGCUUUGCUUUAGUCGUACAUGAGGAUCACCCAUGUAGGAUAUGGUGGGCUUUGCUUACUAGAAGGAUAGAGUGGUC | 49.9 | 36.3 | – | – |
| CUGCUUCCCAGUAUGGGUAUUUAUACAGAAGGCCAGACACAUGAGGAUCACCCAUGUCAAGUAAUGGAGGAUAUGUUAUUGUCG | – | – | 10.9 | 4.97 |
| CUGGAAUACAGACAUGAGGAUCACCCAUGUUUAAGGGAAGCACAGGAUAUGUCGACGCACCAUAGACAGAAGGGUGACUUGCUU | – | – | 49.4 | 24.8 |
| CUGGGAUCAGUAGGAUAUGCCGGACAUGAGGAUCACCCAUGUAAGGCGUGCUUCCCUCGCGUGCGGCAGAAGGGCUGCAUCACA | 32.7 | 35.4 | – | – |
| CUGUAUGAUGUAGGAUAUACUUUAAUAUUGUAAGUAGAAGGACAUGAGGAUCACCCAUGUAUAUAAAUUUUAAUUAUUUUUGCG | 51.2 | 39.3 | – | – |
| CUGUGACGGUGCGCAAGUGGACGUAGAAGGGUCACAUGAGGAUCACCCAUGUGGGCCUGCUAGUGACAGGAUAUACGUUCGUAC | 13.7 | 38.3 | – | – |
| CUGUUACGUGUAGGAUAUGCAUAUUCCCAUUAUGCAGAAGGACAUGAGGAUCACCCAUGUAUGUUAUUAUCAUGUGUUACAUGC | 34.6 | 153 | – | – |
| CUGUUCCAUGUAGGAUAUGCAUAUUCUCAUUAUGCAGAAGGACAUGAGGAUCACCCAUGUAUGUUAUUAUCAUAUGUUACAUGU | 34.3 | 241 | – | – |

| Sequence | apparent Kd [1] [nM] | apparent Kd [2] [nM] | apparent Kd [3] [nM] | apparent Kd [4] [nM] |
| --- | --- | --- | --- | --- |
| CUUAAACAUGAGGAUCACCCAUGUCAGGAUAUGAUACUAUGUACUUCGGUACAUAGUAUCAGAAGGGAUAUAAA | 34.2 | 33.5 | – | – |
| CUUAGACAUGAGGAUCACCCAUGUGAGGAUAUGAUGCGAUCGUGCUGACAUGAUCGCAUCAGAAGGCACAUAUG | 145 | 322 | – | – |
| CUUAUGUAAGGAUAUCAGUAGUAAAAAAAUAAAAUUACUACUGAGAAGGUACAUGAGGAUCACCCAUGUCUUUC | 113 | 50.5 | – | – |
| CUUAUGUGAGGAUAUCAGUAGUAAUACAAUAGUAUUACUACUGAGAAGGCACAUGAGGAUCACCCAUGUUCCUU | 28.1 | 131 | – | – |
| CUUAUGUGAGGAUAUCAGUAGUAAUACAAUAGUAUUACUACUGAGAAGGCACAUGAGGAUCACCCAUGUUCUUC | 134 | 36.9 | – | – |
| CUUAUGUGAGGAUAUGGUGUUGGCCACAGGAAAAAGAUUCUCCAGAAGGCACAUGAGGAUCACCCAUGUAGUGA | 51.3 | 120 | – | – |
| CUUCAACAAGGAUAUGCCAUGGAUCGACACUGUUACGCGAAACAUGAGGAUCACCCAUGUAGAAGGUGUUGAGA | 78.5 | 96.2 | – | – |
| CUUCAGUCAGGAUAUGUUAAUCUCGCCACUCCACGAGCCGGACAGAAGGGACAUGAGGAUCACCCAUGUUAGAC | 30 | 22.4 | – | – |
| CUUCAGUCAGGAUAUGUUAAUCUCGCCACUCCGCGAGCCGGACAGAAGGGACAUGAGGAUCACCCAUGUUAAAC | 29.5 | 21.9 | – | – |
| CUUCGUAUAGAGGAUAUAGGUUACUACGGUAUCCUAGAAGGCUGUACAUGAGGAUCACCCAUGUACUUCAGAUC | 12.9 | 16.1 | – | – |
| CUUCGUUGUAAGGAUAUCCAGACUCUUCCUGUCGGAGAAGGUACAACAUGAGGAUCACCCAUGUUGCUACAUGG | 25 | 38.7 | – | – |
| CUUCUCAAAGGAUAUCACGGUAAUAACAUGAGGAUCACCCAUGUGCAAUUCGUGUCCCUGUGAGAAGGUUGAGAAG | 10.5 | 18.2 | – | – |
| CUUGCGCGCUCGCCACUUUUCCCACAUGAGGAUCACCCAUGUCAGGAUAUACGUACCGAAAUGGCGUAGAAGGGACACGGGUUA | 166 | 131 | – | – |
| CUUGUUUAUGUGAGGAUAUACUGUUAGUAAUGUUUGUAGAAGGUACAUGAGGAUCACCCAUGUUUAUUUAUAUU | 19.2 | 18 | – | – |
| CUUUCGUGAGGAUAUCAGUAGUAAAAUAAUAAAAUUACUACUGAGAAGGCACAUGAGGAUCACCCAUGUUCCUC | 24.4 | 134 | – | – |
| CUUUCGUGAGGAUAUGUGGCUUCGAUCGUGAGAUCGAAAAUACAGAAGGCACAUGAGGAUCACCCAUGUUCCUC | 37.8 | 456 | – | – |
| CUUUUAUUGGUCCAUUUUUUCAACAUGAGGAUCACCCAUGUGCAGGAUAUCGUGAUUAUUAUCAACGAGAAGGGCAGAUUCACG | 29 | 73.6 | – | – |
| CUUUUGUGAGGAUAUCAGUAGUAAAAAAAUAAAAUUACUACUGAGAAGGUACAUGAGGAUCACCCAUGUUCCUC | 14.2 | 17.6 | – | – |
| CUUUUGUGAGGAUAUCAGUAGUAAUACAAUAGUAUUACUACUGAGAAGGUACAUGAGGAUCACCCAUGUUCCUC | 17.8 | 21.2 | – | – |

| Sequence | apparent Kd [1] [nM] | apparent Kd [2] [nM] | apparent Kd [3] [nM] | apparent Kd [4] [nM] |
| --- | --- | --- | --- | --- |
| CUUUUGUGAGGAUAUGUGGCUUCGAUCGUGAGAUCGAGGCUACAGAAGGCACAUGAGGAUCACCCAUGUUCCUU | 17.6 | 69.7 | – | – |
| CUUUUGUGAGGAUAUUCGUAGUAAAUAAAUAAAAUUAUUACGGAGAAGGCACAUGAGGAUCACCCAUGUUCCUU | 17.1 | 50.3 | – | – |
| GAAAAGUAAGGAUAUGCACACAGUGAGGAAACUCACUGUGUGCAGAAGGUACAUGAGGAUCACCCAUGUUUCUC | 38.1 | 187 | – | – |
| GAAGCAUGCAUUAACAUGAGGAUCACCCAUGUGAAAACACGUGAGGAUAUUGAUCUGAAGAAGAUCGAGAAGGCACCGUGCUAA | – | – | 14.1 | 9.11 |
| GAAGCGCUGGAGAAGGGUGAUCAAGUUAUAAACGUGUACAUGAGGAUCACCCAUGUCAGGGAAUCGCAGGAUAUCCAGCUGAAC | – | – | 315 | 42.9 |
| GAAGUUAGAGGAUAUACAUGAGGAUCACCCAUGUGUGUUGUGAACGAUGUACGUUUAUGUAGAAGGCUAACUUC | 23.6 | 106 | – | – |
| GAAUAAUUGAUCCAAUUUAUCUACAUGAGGAUCACCCAUGUGCAGGAUAUCGUAAAAUUUAAUAACGAGAAGGGCAAGAACGGU | 135 | 385 | – | – |
| GAAUAAUUGAUCCAAUUUAUCUACAUGAGGAUCACCCAUGUGCAGGAUAUCGUAAUAUUUAAUUACGAGAAGGGCAAGAACGGU | 281 | 425 | – | – |
| GAAUAAUUGAUCCAUUUUUAAAACAUGAGGAUCACCCAUGUGCAGGAUAUCGAUAGUUUUAGAUUCGAGAAGGGCAAGAACUGU | 88.2 | 149 | – | – |
| GAAUAUUCGUUGUACAUGAGGAUCACCCAUGUGACUUGACAUGAGGAUAUGGAUUCUAAUUGGAUCCAGAAGGCAUGAAUAUUC | – | – | 122 | 31.5 |
| GAAUAUUCGUUGUACAUGAGGAUCACCCAUGUGACUUUACAUGAGGAUAUGGAUUCUAAUUGGAUCCAGAAGGCAUGAAUAUUC | – | – | 171 | 35 |
| GACAAACAUGAGGAUCACCCAUGUUCAGACGAACAAGGAUAUGUGUGGAAACCAUACUAUACAGAAGGUGUCUGUC | – | – | 48.6 | 31.1 |
| GACAAGGGAGGAUAUGCACAAGGGAUAUCUGACAUGCCGAUACAUGAGGAUCACCCAUGUAGAAGGCCCGAAUA | 11.4 | 18.3 | – | – |
| GACACGUGAGGAUAUACAUGAGGAUCACCCAUGUAAGUACACGUGGCUGUUCCUGCAUGUAGAAGGCACGCAUU | 22.8 | 17.2 | – | – |
| GACAGGGAUUCAGGAUAUAUUAGCCGAGGCCGAGUAGAAGGGAAAUCCUGACAUGAGGAUCACCCAUGUCGACCCGCCUUCCUU | – | – | 50.7 | 51.9 |
| GACAUACAUGAGGAUCACCCAUGUUCAAGCGGACAAGGAUAUGUGUGGAAACCAUACUAUACAGAAGGUGUCUGUC | – | – | 25.9 | 17.1 |
| GACAUGAGGAUCACCCAUGUACAUGAGGAUCACCCAUGUUCUGAGGAUAUAGAUGAGGAUCACCUCUAGAAGGCAGCGCGCGCG | 251 | 202 | – | – |
| GACAUGAGGAUCACCCAUGUCCGGGCCAAAAGAAGAAAUACCAGAAGGACCGGCAGAAAUGAGCGGUAGGAUAUGGGAUUCGUG | – | – | 36.7 | 12.1 |
